The values that follow come from ChEMBL document CHEMBL5357044, “Discovery of a dual-acting inhibitor of interleukin-1β and STATs for the treatment of inflammatory bowel disease” (RSC Med Chem, 2024).

SMILES strings stand for the structures. Calls of active or inactive are those of the source. The rule behind the calls is not given here.

Test [1] concerns Mus musculus. In words: Anti-colitis activity against DSS-induced ulcerative colitis mouse model assessed as increase in body weight at 10 mg/kg/day, po treated for 9 days. Type of test: functional, organism-based. The conditions noted are these: time 9.0 day. The essentials:
(§1)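 DSS colitis: 2.5% DSS in drinking water days 1–7, water days 8–9. Salicylazosulfapyridine given daily by intragastric gavage, 10 mg kg−1. Body weight and fecal blood recorded daily; colon length measured at sacrifice on day 9.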

For test [2], the system named is Mus musculus. Put plainly: Anti-colitis activity against DSS-induced ulcerative colitis mouse model assessed as decrease in hemafecia at 10 mg/kg/day, po treated for 9 days. Type of test: functional, organism-based. Conditions: time 9.0 day. In short, it runs like this:
as §1

The subject of test [3] is Mus musculus. In words: Anti-colitis activity against DSS-induced ulcerative colitis mouse model assessed as increase in colon length at 10 mg/kg/day, po treated for 9 days. Type of test: functional, organism-based. The conditions noted are these: time 9.0 day. In short, it runs like this: as §1
Test [4] has as its system Colon. In words: Anti-colitis activity against DSS-induced ulcerative colitis mouse model assessed as decrease in infiltration of inflammatory cells in colon tissue at 10 mg/kg/day, po for 9 days by H and E staining based analysis. Type of test: functional, organism-based. Conditions: time 9.0 day. The essentials: (§2)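 H&E-stained colon sections (×20) scored for inflammatory cell infiltration, goblet cell depletion and crypt architecture. Samples were taken on day 9 from mice given 2.5% DSS water days 1–7 and daily intragastric SASP 10 mg kg−1.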

For test [5], the system named is Colon. In words: Anti-colitis activity against DSS-induced ulcerative colitis mouse model assessed as increase in goblet cells in colon tissue at 10 mg/kg/day, po for 9 days by H and E staining based analysis. Conditions: time 9.0 day. Type of test: functional, organism-based. The essentials: as §2
The subject of test [6] is Colon. In words: Anti-colitis activity against DSS-induced ulcerative colitis mouse model assessed as increase in crypt architecture in colon tissue at 10 mg/kg/day, po for 9 days by H and E staining based analysis. The format is functional, organism-based. Conditions: time 9.0 day. In short, it runs like this:
as §2

Test [7] addresses NACHT, LRR and PYD domains-containing protein 3 (Mus musculus, UniProt Q8R4B8). Put plainly: Inhibition of NLRP3 inflammasome activation in mouse J774.A1 cells assessed as reduction in LPS-stimulated IL-1beta level pretreated for 1 hr followed by nigericin treatment for 1 hr by ELISA. Type of test: cell-based. The essentials:
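J774A.1 cells (DMEM, 10% FBS) primed with LPS 1 μg mL−1 for 5 h, compound 1 h, then nigericin 10 μM for 1 h. Supernatant IL-1β by ELISA; IC50 from three separate determinations.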

NACHT, LRR and PYD domains-containing protein 3, sequence (Q8R4B8 whole entry, the tested form may be a part): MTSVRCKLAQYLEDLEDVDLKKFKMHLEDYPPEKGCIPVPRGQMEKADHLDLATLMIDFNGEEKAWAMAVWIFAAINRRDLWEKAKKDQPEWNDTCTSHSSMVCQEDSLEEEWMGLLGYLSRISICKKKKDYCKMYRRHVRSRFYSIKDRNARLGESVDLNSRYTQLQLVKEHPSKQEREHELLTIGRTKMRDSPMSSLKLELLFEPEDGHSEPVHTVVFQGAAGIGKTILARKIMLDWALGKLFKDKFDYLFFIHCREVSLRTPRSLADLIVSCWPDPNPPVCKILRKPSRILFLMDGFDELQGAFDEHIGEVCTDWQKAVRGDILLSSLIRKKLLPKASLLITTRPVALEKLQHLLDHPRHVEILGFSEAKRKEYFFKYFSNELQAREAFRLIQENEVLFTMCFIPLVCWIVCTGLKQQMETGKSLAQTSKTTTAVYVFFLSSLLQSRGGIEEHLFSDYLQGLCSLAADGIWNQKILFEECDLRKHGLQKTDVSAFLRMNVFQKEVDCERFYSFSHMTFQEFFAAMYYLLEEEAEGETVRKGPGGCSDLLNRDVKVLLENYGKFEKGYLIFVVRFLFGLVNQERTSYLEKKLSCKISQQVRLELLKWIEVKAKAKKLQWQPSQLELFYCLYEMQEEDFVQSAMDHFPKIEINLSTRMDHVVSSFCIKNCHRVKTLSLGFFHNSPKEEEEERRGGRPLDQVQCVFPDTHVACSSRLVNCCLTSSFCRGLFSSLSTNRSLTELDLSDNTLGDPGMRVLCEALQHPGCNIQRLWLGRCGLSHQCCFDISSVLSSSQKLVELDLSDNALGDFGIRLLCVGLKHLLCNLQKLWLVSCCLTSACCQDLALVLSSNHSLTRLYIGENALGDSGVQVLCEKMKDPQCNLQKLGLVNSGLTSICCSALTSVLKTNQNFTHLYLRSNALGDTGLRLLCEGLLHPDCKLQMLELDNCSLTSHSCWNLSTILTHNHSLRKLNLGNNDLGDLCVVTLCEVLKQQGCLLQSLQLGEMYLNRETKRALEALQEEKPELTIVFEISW

`O=C(O)c1cc(/N=N/c2ccc(S(=O)(=O)Nc3ccccn3)cc2)ccc1O`: the result in the test with Mus musculus [1] and in the test with Mus musculus [2] was inactive. For the same compound, the outcome in the test with Mus musculus [3], in the test on Colon [4], with Colon [5] and with Colon [6] was Active.

Take `COC(=O)C1(C(=O)Nc2ccc(C(=O)/C=C/c3cc(C)c(O)c(C)c3)cc2)CC1`: in test [7], the IC50 came out at 3.01 µM.

As to `Cc1cc(/C=C/C(=O)c2ccc(C(=O)NCC(=O)N(C)C)cc2)cc(C)c1O`, the IC50 in test [7] is 5.97 µM.

As to `COc1ccc(C(=O)/C=C/c2cc(C)c(O)c(C)c2)cc1`, the IC50 in test [7] amounted to 14.4 µM. The same measure, in the same setting: the result for `CCN(CC)C(=O)CNC(=O)c1ccc(C(=O)/C=C/c2cc(C)c(O)c(C)c2)cc1` reads 5.95 µM; that for `Cc1cc(/C=C/C(=O)c2ccc(C(=O)NCC(=O)O)cc2)cc(C)c1O`, > 50 µM; that for `CNC(=O)CNC(=O)c1ccc(C(=O)/C=C/c2cc(C)c(O)c(C)c2)cc1`, 3.02 µM.

In the case of `COC(=O)CNC(=O)c1ccc(C(=O)/C=C/c2cc(C)c(O)c(C)c2)cc1`, the IC50 in test [7] was 1.08 µM. Turning to `CSc1ccc(C(=O)/C=C/c2cc(O)cc(O)c2)cc1`, the IC50 in test [7] amounted to 1.57 µM. Turning to `Cc1cc(/C=C/C(=O)c2ccc(C(=O)N[C@@H](Cc3ccccc3)C(=O)O)cc2)cc(C)c1O`, in test [7], the IC50 worked out at 3.37 µM. Consider `Cc1cc(/C=C/C(=O)c2ccc(C(=O)NCC(=O)Nc3ccccc3)cc2)cc(C)c1O`, for which the IC50 in test [7] was > 50 µM. On the same count and under the same terms, for `CCN(CC)C(=S)SCCC(=O)Nc1ccc(C(=O)/C=C/c2cc(C)c(O)c(C)c2)cc1` the value was 3.8 µM. On the same count and under the same terms, for `Cc1cc(/C=C/C(=O)c2ccc3c(c2)COC32CNC2)cc(C)c1O` the value was 5.21 µM; for `CSc1ccc(C(=O)/C=C/c2cc(C)c(O)c(C)c2)cc1`, 3.67 µM; for `COC(=O)[C@H](Cc1ccccc1)NC(=O)c1ccc(C(=O)/C=C/c2cc(C)c(O)c(C)c2)cc1`, 1.09 µM.

Take `Cc1cc(/C=C/C(=O)c2ccc(NC(=O)CCN(C)C)cc2)cc(C)c1O`: the IC50 in test [7] was 5.97 µM. In the case of `CCOC(=O)c1ccc(C(=O)/C=C/c2cc(C)c(O)c(C)c2)cc1`, in test [7], the IC50 turned out to be 8.36 µM.

Regarding `Cc1cc(/C=C/C(=O)c2ccc(C(=O)O)cc2)cc(C)c1O`, the IC50 in test [7] is > 50 µM.

In the case of `CCNC(=O)CNC(=O)c1ccc(C(=O)/C=C/c2cc(C)c(O)c(C)c2)cc1`, the IC50 in test [7] turned out to be 3.96 µM. As for `CCOC(=O)CSc1ccc(C(=O)/C=C/c2cc(C)c(O)c(C)c2)cc1`, in test [7], the IC50 was found to be 4.93 µM. The same measure, in the same setting: the result for `CCN(CC)C(=S)Sc1ccc(C(=O)/C=C/c2cc(C)c(O)c(C)c2)cc1` reads 27.1 µM.
